Results collected from several papers.
Compare with care: the assays were run in different laboratories.
Organism: Severe acute respiratory syndrome coronavirus 2
Effect on: viral replication

SMILES | mode | cells | time | IC50
O=C1CCC(N2C(=O)c3ccccc3C2=O)C(=O)N1 (stereo not drawn) | inhibitor | Huh-7 | – | > 2 µM
CN(C)CCC=C1c2ccccc2CCc2ccccc21 | inhibitor | A549-ACE2 | – | 0.871 µM
CCN(CCO)CCCC(C)Nc1ccnc2cc(Cl)ccc12 (stereo not drawn) | inhibitor | Vero C1008 | – | 9.21 µM
CCOC(=O)N1CCC(=C2c3ccc(Cl)cc3CCc3cccnc32)CC1 | inhibitor | Huh-7 | – | > 2 µM
Cc1cccc(C)c1OCC(=O)N[C@@H](Cc1ccccc1)[C@@H](O)C[C@H](Cc1ccccc1)NC(=O)[C@H](C(C)C)N1CCCNC1=O | inhibitor | Vero C1008 | – | 7.79 to 12 µM
CN(C)CCCN1c2ccccc2Sc2ccc(Cl)cc21 | inhibitor | A549-ACE2 | – | 2.24 µM
CC(=O)OC[C@H]1O[C@@H](Sc2nc(N)c(C(=O)Nc3ccccc3)c(=S)[nH]2)[C@H](OC(C)=O)[C@@H](OC(C)=O)[C@H]1OC(C)=O | – | Vero C1008 | 72 h | 86 µM
CC(C)(C)OC(=O)N[C@H]1CCCCC/C=C\[C@@H]2C[C@@]2(C(=O)NS(=O)(=O)C2CC2)NC(=O)[C@@H]2C[C@@H](OC(=O)N3Cc4cccc(F)c4C3)CN2C1=O | – | HEK-293T | – | > 50 µM
COc1cc2c(cc1OC)CN(CCc1ccc(NC(=O)c3cccc4c(=O)c5cccc(OC)c5[nH]c34)cc1)CC2 | inhibitor | A549-ACE2 | – | 3.89 µM
NC(=O)c1nc(F)c[nH]c1=O | inhibitor | Vero C1008 | – | > 100 µM
Nc1nc(S[C@@H]2O[C@H](CO)[C@H](O)[C@H](O)[C@H]2O)[nH]c(=S)c1C(=O)Nc1ccc(Cl)cc1 | – | Vero C1008 | 72 h | 15.4 µM
Clc1ccc(C(OCCN2CCCCC2)c2ccccc2)cc1 (stereo not drawn) | inhibitor | A549-ACE2 | – | 1.51 µM
O=c1c(O[C@@H]2O[C@H](CO)[C@@H](O)[C@H](O)[C@H]2O)c(-c2ccc(O)c(O)c2)oc2cc(O)cc(O)c12 | inhibitor | Huh-7 | – | > 2 µM
OCCN1CCN(CCCN2c3ccccc3C=Cc3ccccc32)CC1 | – | Vero C1008 | – | 10 µM
N=C(N)NCCN1CCCCCCC1 | inhibitor | Huh-7 | – | > 2 µM
Cc1cccc(/C=N/Nc2cc(N3CCOCC3)nc(OCCc3ccccn3)n2)c1 | inhibitor | Vero C1008 | – | 0.012 µM
COCCCC/C(=N\OCCN)c1ccc(C(F)(F)F)cc1 | inhibitor | A549-ACE2 | – | 2.09 µM
COc1cccc2c1C(=O)c1c(O)c3c(c(O)c1C2=O)C[C@@](O)(C(C)=O)C[C@@H]3O[C@H]1C[C@H](N)[C@H](O)[C@H](C)O1 | inhibitor | Calu-3 | 40 h | 1.23 µM
CCCCCCCCCCCCCCCC(=O)N[C@H]1C[C@@H](O)[C@@H](O)NC(=O)[C@@H]2[C@@H](O)[C@@H](C)CN2C(=O)[C@H]([C@@H](C)O)NC(=O)[C@H]([C@H](O)[C@@H](O)c2ccc(O)cc2)NC(=O)[C@@H]2C[C@@H](O)CN2C(=O)[C@H]([C@@H](C)O)NC1=O | inhibitor | Vero | 24 h | 1.3 µg/mL
COc1ccc(CN2CCN(Cc3ccccc3)CC2)cc1 | – | Vero C1008 | – | 1.58 µM
CCN(CC)CCNC(=O)c1cc(Cl)c(N)cc1OC | inhibitor | Huh-7 | – | 0.468 µM
